Measured values as given in ChEMBL document CHEMBL1125624, “Identification and exploitation of the sigma-opiate pharmacophore” (J Med Chem, 1991).

Biological target: Sigma non-opioid intracellular receptor 1 (Rattus norvegicus, UniProt Q9R0C9)
Test: Binding affinity towards sigma opioid receptor was determined in rat cerebral homogenate using [3H]haloperidol as radioligand
Procedure, shortened: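 Male Sprague-Dawley rat cerebellum was homogenized in 50 mM Tris-HCl pH 7.7 and spun at 39000g for 15 min, three times in all. At least nine competitor concentrations were run with 1 nM [3H]haloperidol plus 25 nM spiperone (to block D2) on 3 mg wet-weight tissue for 90 min. Nonspecific binding was taken with 10 µM DTG. GF/C filtration, scintillation counting; Ki ± SEM, minimum three determinations.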

Sequence of Sigma non-opioid intracellular receptor 1 (Q9R0C9 whole entry): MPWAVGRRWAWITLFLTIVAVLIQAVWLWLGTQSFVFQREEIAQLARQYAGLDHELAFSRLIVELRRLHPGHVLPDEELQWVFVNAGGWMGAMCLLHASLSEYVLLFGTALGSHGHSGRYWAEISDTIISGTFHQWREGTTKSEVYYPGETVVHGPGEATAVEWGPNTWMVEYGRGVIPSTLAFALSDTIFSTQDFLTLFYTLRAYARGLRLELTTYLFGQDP

Compound | Ki [nM]
CC(N)Cc1ccccc1 (racemic) [AMPHETAMINE] | > 50000
C[C@H](Cc1ccccc1)NCCCc1ccccc1 | 14
C[C@H](Cc1ccccc1)NCCC(=O)c1ccccc1 | 73
C[C@H](Cc1ccccc1)NCc1ccccc1 [N-BENZYLAMPHETAMINE] | 103
C[C@@H](Cc1ccccc1)N(C)CCc1ccccc1 | 16
C[C@H](Cc1ccccc1)NCCOc1ccccc1 | 32
C[C@@H](Cc1ccccc1)NCCc1ccccc1 | 4.8
C[C@H](Cc1ccccc1)NCCc1ccccc1 | 46
CC(Cc1ccccc1)NCCCCc1ccccc1 (racemic) | 3.9
C[C@H](Cc1ccccc1)NCC1CC1 | 664
